Measured values published in publication PMC7396962 (Xenobiotica; the fate of foreign compounds in biological …, 2020).

Assays:
BCRP = molecular target: T1, BCRP (Homo sapiens, UniProt Q9UNQ0); experiment: Glucuronide excretion in HeLa1A1 cells with DIPY; format: cell-based; conditions: CA 10 μM, DIPY 5 or 20 μM
T1 sequence (Q9UNQ0 1-655): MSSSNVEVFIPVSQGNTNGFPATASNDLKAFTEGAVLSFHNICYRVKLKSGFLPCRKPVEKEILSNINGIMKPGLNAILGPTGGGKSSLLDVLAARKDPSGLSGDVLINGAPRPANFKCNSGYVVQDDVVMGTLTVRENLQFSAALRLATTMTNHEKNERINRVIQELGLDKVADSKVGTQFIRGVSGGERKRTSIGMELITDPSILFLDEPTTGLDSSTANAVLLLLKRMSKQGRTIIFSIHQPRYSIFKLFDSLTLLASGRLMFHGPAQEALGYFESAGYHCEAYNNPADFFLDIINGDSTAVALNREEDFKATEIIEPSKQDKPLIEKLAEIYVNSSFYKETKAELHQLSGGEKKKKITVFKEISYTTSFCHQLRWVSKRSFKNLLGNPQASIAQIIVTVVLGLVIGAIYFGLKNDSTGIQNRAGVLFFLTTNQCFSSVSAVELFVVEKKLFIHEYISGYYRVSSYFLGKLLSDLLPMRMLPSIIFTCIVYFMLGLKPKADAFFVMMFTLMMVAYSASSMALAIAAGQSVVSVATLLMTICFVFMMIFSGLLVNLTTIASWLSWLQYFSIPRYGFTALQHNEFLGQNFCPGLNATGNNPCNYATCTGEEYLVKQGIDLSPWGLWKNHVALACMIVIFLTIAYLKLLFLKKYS
Summary of the method: (§1)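 HeLa cells overexpressing UGT1A1 grown in DMEM/10% FBS, seeded 2 × 10^5 cells/well and used near 90% confluence after HBSS washes. Exposed at 37 °C to test compound 10 μM in HBSS with inhibitor 5 or 20 μM or vehicle. Medium sampled at 0.5, 1, 1.5 and 2 h; cells lysed at 2 h in 50% methanol. Excretion rate, CLapp (ER/intracellular concentration) and fmet calculated; triplicate.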

MRPs = experiment: Glucuronide excretion in HeLa1A1 cells with MK571; format: cell-based; conditions: CA 10 μM, MK571 5 or 20 μM
Summary of the method: as §1

| CA-O-glucuronide excretion (BCRP) | fmet values (BCRP) | intracellular amounts of glucuronide levels (BCRP) | SMILES | fmet value (MRPs) | intracellular accumulation of glucuronide (MRPs) |
| --- | --- | --- | --- | --- | --- |
| moderate decrease | significant decrease | statistical increase | OCCN(CCO)c1nc(N2CCCCC2)c2nc(N(CCO)CCO)nc(N3CCCCC3)c2n1 [DIPY, dipyridamole] | – | – |
| – | – | – | CN(C)C(=O)CCSC(SCCC(=O)O)c1cccc(/C=C/c2ccc3ccc(Cl)cc3n2)c1 (centres unmarked) [MK571] | significant reduction | elevated |
